Assay outcomes: PubChem BioAssay, The Scripps Research Institute Molecular Screening Center
5HT1E antag – antagonists of human 5-HT1E serotonin receptor. P28566. CHO 5-HT1E Ga15 NFAT-bla reporter, FRET, antagonist. inhibition, % at 6 µM. 65,000 compounds, 0.99% hits. AID 571;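 active = inhibition above a set limit, the mean inhibition across every tested compound plus 3 SD, cut at about 29% in these data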;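 also: signal is the 460 over 535 nm emission ratio of beta-lactamase substrate; 0% = agonist plus DMSO wells and 100% = wells without agonist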
S1P3 ag – S1P3 (human) receptor agonism | Q99500 | AID 373 | activation, % at 4.5 µM | 60,000 compounds, 0.1% hits | S1P3 NFAT-BLA reporter cells, FRET ratio; relative to 1 µM S1P, basal subtracted;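 active = activation above the screen-wide mean plus 3 SD, cut at about 4.5% in these data, passing the limit was not always enough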
Target sequence (Q99500 whole entry, looked up): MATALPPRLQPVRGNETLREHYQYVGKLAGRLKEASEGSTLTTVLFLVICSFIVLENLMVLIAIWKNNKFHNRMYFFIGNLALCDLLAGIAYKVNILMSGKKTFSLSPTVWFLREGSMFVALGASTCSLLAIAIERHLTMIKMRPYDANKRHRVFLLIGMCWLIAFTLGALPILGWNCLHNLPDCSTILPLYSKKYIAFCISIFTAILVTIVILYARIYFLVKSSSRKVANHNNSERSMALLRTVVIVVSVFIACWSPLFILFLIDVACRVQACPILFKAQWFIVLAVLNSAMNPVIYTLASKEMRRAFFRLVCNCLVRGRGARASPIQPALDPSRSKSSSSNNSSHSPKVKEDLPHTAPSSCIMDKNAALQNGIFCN
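Material: Human S1P3 NFAT-BLA reporter CHO cells | Incubation: Overnight plating, 4 h compound 37 °C, 2 h substrate RT | Signal: FRET β-lactamase substrate fluorescence, excitation 405 nm, 460/535 nm emission ratio, background-subtracted | Compound: 4.5 µM final, single dose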
HTR1E agonist – activates the human 5-HT1E serotonin receptor; P28566; CHO 5-HT1E Ga15 NFAT-bla reporter, FRET; 0% DMSO wells, 100% control agonist wells; activation, % at 6 µM; 65,000 compounds, 0.69% hits; AID 574;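 active = activation above a set limit, the screen-wide mean activation plus 3 SD, cut at about 8.5% in these data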;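 also: 100% = positive control agonist at 1 µM giving full maximal response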
HTR1A agonist – 5-HT1a (human) receptor agonism. P08908. CHO 5-HT1a Ga15 NFAT-bla reporter, FRET ratio; 0% basal, 100% maximal reference agonist. activation, % at 10 µM. 65,000 compounds, 0.56% hits. AID 567;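 active = activation above the screen-wide mean activation plus 3 SD, cut at about 19% in these data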;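 also: 0% = DMSO wells and 100% = 5-CT at EC100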
5-HT1A blocker – antagonists of human 5-HT1a serotonin receptor | CHO 5-HT1a Ga15 NFAT-bla reporter, antagonist mode | inhibition, % at 10 µM | 62,000 compounds, 0.68% hits | AID 612;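 active = inhibition above the mean of all tested compounds plus 3 SD, cut at about 43% in these data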;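 also: receptor stimulated by 5-CT agonist at 100 nM near EC80; beta-lactamase reporter measured by ratiometric fluorescence of a cleavable substrate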
S1P1 ag-PAM – S1P1 (human) agonism or agonism potentiation. AID 449. 56,000 compounds, 0.57% hits. P21453. activation, % at 9.5 µM. S1P1 CRE-bla cells, forskolin, beta-lactamase FRET, potentiator mode; S1P1 agonist co-added at EC20, 2 nM; 100% = saturating reference agonist, 0% = basal;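 active = activation above a cutoff set at the mean activation of all tested compounds plus 3 SD, cut at about 54% in these data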;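 also: forskolin at 4 µM as EC80 and the EC20 agonist is SEW2871; 100% = SEW2871 at its EC100 plus forskolin at EC80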
* hit, by the source's call; / = not tested or not shown. Sampled rows, rich in hits. Any-hit rate of the full collection: about 3%.

SMILES	5HT1E antag	S1P3 ag	HTR1E agonist	HTR1A agonist	5-HT1A blocker	S1P1 ag-PAM
N#Cc1c(N)nc(SCc2ccncc2)c(C#N)c1-c1cccs1	43*	-1	0	1	5	18
CCCOc1ccccc1Cn1c(=O)oc2ccc(C)cc21	14	/	-1	-2	44*	/
O=C(Cc1cccs1)N(Cc1ccco1)C1(C(=O)NC2CCCC2)CCCCC1	1	/	0	-3	63*	/
O=C(CS(=O)(=O)Cc1ccccc1)N1CCN(c2cccc(C(F)(F)F)c2)CC1	-11	-1	5	-2	-4	-5
CCCN(C#N)c1nc(NCC)nc(NC(C)C)n1	29*	0	1	-1	8	-26
COc1ccc(Cl)cc1NC(=O)c1ccco1	-6	0	23*	0	8	0
CCC(Oc1ccccc1)C(=O)N1CCC(C(N)=O)CC1 (centres undefined)	-11	1	0	20*	7	/
CC(=O)c1ccc(NC(=O)N2CCN(c3cccc(Cl)c3)CC2)cc1	24	-2	3	-1	33	65*
CCCCn1c(NC(=O)c2ccc(F)cc2)c(C#N)c2nc3ccccc3nc21	-3	4.7*	9.1*	29*	5	-190
CN(C)CCNC(=O)C(C(=O)c1ccc(F)cc1)n1ccccc1=O (centres undefined)	0	-2	1	120*	4	-4
Cc1ccc(C2CC(=O)NC(SCc3ccccc3)=C2C#N)o1 (centres undefined)	2	-1	0	35*	2	7
CCn1c(SCC(=O)NCC2CCCO2)nc2c(c1=O)SC(C)C2 (centres undefined)	-8	0	1	19*	-10	-14
COC(=O)c1[nH]c2c(c1C)C(=O)CC(c1ccccc1)C2 (centres undefined)	68*	-1	-2	-1	55*	-26
COc1ccc(OC)c(C2=Nn3c(nnc3-c3cccc(OC(C)C)c3)SC2)c1	38*	0	0	3	14	-8
COc1ccc(C(c2nnnn2Cc2ccccc2)N2CCN(c3ccccc3)CC2)cc1 (centres undefined)	3	-1	0	1	36	-4
COc1ccc2sc(C)nc2c1NC(C)=O	-2	-1	-1	0	1	-1
N#Cc1nc(COc2cccc(Cl)c2)oc1N1CCCC1	0	0	0	23*	3	0
N#Cc1nc(-c2ccco2)oc1NCCc1ccccc1	5	0	0	-1	-13	-17
CSc1ccc2nnc(-c3cccc(F)c3)n2n1	6	1	0	20*	-6	-20
CS(=O)c1nc(-c2ccc(Br)cc2)cc(-c2ccccc2)c1C#N (centres undefined)	43*	-1	2	-6	81*	-30
COc1ccc(C(=O)Nc2ccc(Cl)cc2C(=O)NCc2ccco2)cc1OC	40*	-2	0	-4	5	-32
O=C(NCc1ccco1)c1cccc2c1C(=O)N(C1CCCCC1)C2	30*	-2	1	2	14	-2
COc1cc(-c2nnc(-c3ccco3)o2)ccc1OCc1ccccc1	4	0	0	3	-1	4
CC1(C)CC(=O)C2=C(C1)N1CCCCC1CC2=O (centres undefined)	0	-2	0	-4	12	-8
CC1=CC(C)(C)Nc2ccc(OC(=O)c3ccco3)cc21	51*	-2	2	25*	41	55
SMILES	5HT1E antag	S1P3 ag	HTR1E agonist	HTR1A agonist	5-HT1A blocker	S1P1 ag-PAM
CC(C)(C)NCC(O)COc1ccccc1C(C)(C)C (centres undefined)	5	0	0	-2	80*	17
CCc1nnc(NC(=O)CCN2C(=O)c3ccccc3C2=O)s1	-6	-1	16*	3	4	-27
Cc1sc2c(c1C)c(=O)n(-c1ccccc1)c1nnc(C)n21	21	0	0	2	-4	-23
Cc1c(C(=O)OCC2CCCO2)[nH]c2c1C(=O)CC(c1ccco1)C2 (centres undefined)	9	0	-1	-5	15	2
Cc1nc(Nc2ccc(F)cc2)[nH]c(=O)c1CCC(C)C	-8	-2	0	1	52*	39
CCCCC[C@H](O)/C=C/[C@@H]1[C@@H](CCCCCCC(=O)O)[C@@H](O)C[C@H]1O	-2	-2	0	-1	/	-14
N#CC1=C(SCc2ccccc2)NC(=O)CC1c1ccco1 (centres undefined)	7	-1	0	-1	-5	4
Cc1c(C(=O)OC2CCCC2)[nH]c2c1C(=O)CC(c1ccco1)C2 (centres undefined)	85*	-1	-1	0	62*	34
c1ccc2c(c1)[nH]c1c(N3CCC4(CC3)OCCO4)ncnc12	22	-7	-1	4	/	14
COc1ccc(S(=O)(=O)N(CCCN2CCOCC2)Cc2ccc(OC)c(OC)c2)cc1	-11	0	0	-1	-4	-16
CCn1cc(C(=O)NCC(=O)OC)c2cc(OC)c(OC)cc2c1=O	4	/	0	1	2	/
CC(NC(=O)Cc1ccc(F)cc1)C(c1cccs1)N1CCN(C)CC1 (centres undefined)	3	-1	0	-3	-3	2
COc1cc2c(cc1OC)C1Cc3ccc(OC)c(OC)c3CN1CC2 (centres undefined)	2	-1	8	-1	51*	2
CSc1nc(-c2ccco2)cc(-c2ccccc2)c1C#N	1	0	-1	-4	-11	-20
O=C(NC1CCCCC1)C(c1ccco1)N(Cc1cccs1)C(=O)Cn1nnc2ccccc21 (centres undefined)	8	0	-1	-3	46*	-20
Cc1c(O)ccc(C(=O)CN2C(=O)c3ccccc3C2=O)c1O	-1	0	0	2	9	2
COc1ccccc1N1CCN(Cc2nc(N)nc(Nc3ccccc3)n2)CC1	4	-1	1	2	6	6
Cc1ccccc1-c1nc(CN2CCC(C(=O)NCCCN3CCCC3)CC2)c(C)o1	1	0	17*	-1	-11	4
O=C(CCN1C(=O)COc2ccccc21)NCCN1CCc2ccccc2C1	-7	-1	0	1	-11	-29
COc1ccccc1NC(=O)NCCCN1CCN(c2cccc(Cl)c2)CC1	-22	0	3	2	38	2
O=C1C2C3C=CC(C3)C2C(=O)N1c1cccc(N2C(=O)C3C4C=CC(C4)C3C2=O)n1 (centres undefined)	9	-1	-1	-4	4	-7
CCC(=O)N1CCc2cc(OC)c(OC)cc2C1COc1ccc(C(=O)OC)cc1 (centres undefined)	37*	/	-1	1	18	/
